Key:
Type in all cases: functional
[1] = Hydroxy radical scavenging activity assessed by measuring malondialdehyde produced at 400 ug/kg by thiobarbituric acid method; conditions: in the assay text read “400 ug/ml” for “400 ug/kg”
In short: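 Non-enzymic hydroxyl-radical generation: deoxyribose 2.8 mM, FeSO4 2 mM, sodium ascorbate 2.0 mM and H2O2 2.8 mM in 50 mM KH2PO4, pH 7.4. Run with or without test compound at […], 37 °C for 90 min. Compared with compound-free reaction by Student's t-test.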

[2] = tested on: Rattus norvegicus; assay: Decrease in total cholesterol level in WR-1339-induced hyperlipidemic rat plasma at 400 mg/kg, po; design: scale not given: the % may be the effect or the level left
In short: (§1)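 Male adult Charles Foster rats (200–225 g), six per group. Triton WR-1339 400 mg/kg b.w. ip; treatment suspended in water with 0.2% w/v gum acacia, given po at the same time; diet withdrawn. Vehicle controls were included. After 18 h, under thiopentone anaesthesia, retro-orbital blood was collected into EDTA. Plasma was diluted 1:3 in saline and assayed enzymatically on an autoanalyzer. Percent change vs triton-only group, Student's t-test.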

[3] = tested on: Rattus norvegicus; assay: Decrease in triglyceride level in WR-1339-induced hyperlipidemic rat plasma at 400 mg/kg, po; design: scale not given: the % may be the effect or the level left; in short: as §1
[4] = tested on: Rattus norvegicus; assay: Decrease in phospholipid level in WR-1339-induced hyperlipidemic rat plasma at 400 mg/kg, po; design: scale not given: the % may be the effect or the level left; in short: as §1
[5] = Superoxide radical scavenging activity assessed by measuring formazone produced at 400 ug/kg; conditions: in the assay text read “400 ug/ml” for “400 ug/kg”
In short: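 Superoxide generated enzymatically with xanthine ([…]), xanthine oxidase (0.04 U) and nitroblue tetrazolium, in 100 mM phosphate buffer, pH 8.2. Samples were sonicated in buffer and added at […], 37 °C for 30 min. Stopped with 0.5 mL glacial acetic acid; formazan read at 560 nm. Percent inhibition from ε 7.2×10³ M⁻¹cm⁻¹.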

[6] = tested on: Rattus norvegicus; assay: Decrease in phospholipid level in WR-1339-induced hyperlipidemic rat plasma at 100 mg/kg, po; design: scale not given: the % may be the effect or the level left; in short: as §1
[7] = tested on: Rattus norvegicus; assay: Decrease in triglyceride level in WR-1339-induced hyperlipidemic rat plasma at 100 mg/kg, po; design: scale not given: the % may be the effect or the level left; in short: as §1
[8] = tested on: Rattus norvegicus; assay: Decrease in total cholesterol level in WR-1339-induced hyperlipidemic rat plasma at 100 mg/kg, po; design: scale not given: the % may be the effect or the level left; in short: as §1

SMILES	Activity [1] [nmol/h]	Activity [2] [%]	Activity [3] [%]	Activity [4] [%]	Activity [5] [nmol/min]	Activity [6] [%]	Activity [7] [%]	Activity [8] [%]
CC(=O)C1=CC[C@H]2[C@@H]3CC=C4C[C@@H](OC(=O)c5ccccc5Cl)CC[C@]4(C)[C@H]3CC[C@]12C	35.01	-21	-14	-17	14.33	–	–	–
CC(=O)OC[C@H]1O[C@H](OCCO[C@@H]2C[C@H]3[C@@H]4CC=C5C[C@@H](O)CC[C@]5(C)[C@H]4CC[C@]3(C)[C@H]2C(C)=O)[C@@H](OC(C)=O)[C@@H](OC(C)=O)[C@@H]1OC(C)=O	35.05	–	–	–	13.22	–	–	–
CC(=O)OCCO[C@@H]1C[C@H]2[C@@H]3CC=C4C[C@@H](OC(C)=O)CC[C@]4(C)[C@H]3CC[C@]2(C)[C@H]1C(C)=O	41.5	-13	-16	-13	21.5	–	–	–
C[C@H](O)[C@H]1[C@H](OCCO)C[C@H]2[C@@H]3CC=C4C[C@@H](O)CC[C@]4(C)[C@H]3CC[C@]12C	31.09	-23	-26	-25	9.33	–	–	–
CC(=O)OCCO[C@@H]1C[C@H]2[C@@H]3CC=C4C[C@@H](OC(C)=O)CC[C@]4(C)[C@H]3CC[C@]2(C)[C@H]1[C@H](C)OC(C)=O	33.9	-18	-13	-14	12.63	–	–	–
C/C(=N\OCCCCCBr)C1=CC[C@H]2[C@@H]3CC=C4C[C@@H](O)CC[C@]4(C)[C@H]3CC[C@]12C	38.52	-4	-5	-5	15.33	–	–	–
CC(=O)C1=CC[C@H]2[C@@H]3CC=C4C[C@@H](OC(=O)c5ccc(Cl)cc5)CC[C@]4(C)[C@H]3CC[C@]12C	27.16	-27	-25	-27	11.1	–	–	–
CC(=O)O[C@@H]1[C@@H](OC(C)=O)[C@H](C)O[C@@H](OCCO[C@@H]2C[C@H]3[C@@H]4CC=C5C[C@@H](O)CC[C@]5(C)[C@H]4CC[C@]3(C)[C@H]2C(C)=O)[C@@H]1OC(C)=O	39.02	–	–	–	12.8	–	–	–
CC(=O)[C@H]1[C@H](OCCO)C[C@H]2[C@@H]3CC=C4C[C@@H](O)CC[C@]4(C)[C@H]3CC[C@@]21C	36.12	-13	-11	-8	7.83	–	–	–
Cc1ccc(C)c(OCCCC(C)(C)C(=O)O)c1 [GEMFIBROZIL]	–	–	–	–	–	-36	-32	-37

From ChEMBL document CHEMBL1148693, “Expeditious and convenient synthesis of pregnanes and its glycosides as potential anti-dyslipidemic and anti-oxidant agents” (2007)
